Experimental findings from ChEMBL document CHEMBL4382237, “Design, Synthesis, and Biological Evaluation of 2-Nitroimidazopyrazin-one/-es with Antitubercular and Antiparasitic Activity” (J Med Chem, 2018) are described below.

The structures appear in SMILES notation. A value given as a limit tells only on which side of the number the result lay.

Assay [1] concerns Trypanosoma brucei brucei. Briefly: Antiparasitic activity against bloodstream form of Trypanosoma brucei brucei strain 427 assessed as inhibition of parasitic growth at 40 uM after 48 hrs by resazurin dye-based assay relative to control. The assay is classed as functional. The settings on record: strain 427, 48 h, read-out: GI. (In general: Alamar Blue is a resazurin reagent that responds to reducing activity.)

The test system of a further assay is Entamoeba histolytica. Briefly: Antiparasitic activity against Entamoeba histolytica HM-1:IMSS trophozoites after 24 to 48 hrs by CellTiter-Glo luminescent cell viability assay. The assay is classed as functional, organism-based. An outline of the steps: (§1)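 Axenic trophozoites were kept in TYI-S-33 with penicillin (100 U/mL) and streptomycin (100 µg/mL) and harvested in log phase. 5000 parasites per well were exposed to a final 8-point two-fold series of 0.39–50 µM, from 10 mM DMSO stocks. Plates were incubated 24–48 h at 37 °C under anaerobic conditions. ATP luminescence viability was read in triplicate. Percent inhibition is given at the highest concentration tested.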

The test system of a further assay is Giardia intestinalis. Briefly: Antiparasitic activity against Giardia lamblia WB trophozoites assessed as inhibition of parasitic growth at 50 uM after 24 to 48 hrs by CellTiter-Glo luminescent cell viability assay relative to control. The assay is classed as functional. The settings on record: Giardia duodenalis, read-out: GI. An outline of the steps:
as §1
In general terms: Cellular ATP, detected with luciferase, serves as a proxy for viable cell number.

For assay [2], the system named is Mycobacterium tuberculosis. In words: Antibacterial activity against non-replicating Mycobacterium tuberculosis H37Rv after 5 days under hypoxic condition by resazurin dye-based fluorescence assay. Format: functional. The settings on record: 120 h. In short, it runs like this:
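Same H37Rv inoculum (OD600 0.001, ~2 x 10^4 CFU/mL) in 7H9S with serially diluted compound. Plates held 5 days at 0.1% oxygen, then resazurin plus Tween-80 added.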

One may read the MIC as the lowest concentration that inhibits growth of the organism. A higher MIC goes with weaker potency. For the compound `Cc1cn2cc([N+](=O)[O-])nc2c(OCCO)n1`, in assay [1], the inhibition of growth at 40 µM was determined as 56%. The IC50 in the assay on Entamoeba histolytica (read-out: IC50) is above 50 µM; with Entamoeba histolytica (read-out: pIC50 (converted)), above 50.1 µM. Further, the inhibition of growth at 50 µM with Giardia intestinalis was 80%. Besides, the MIC in assay [2] was above 32 µg/mL.
